Laboratory results from ChEMBL document CHEMBL3259541, “Synthesis and biological evaluation of antimetastatic agents predicated upon dihydromotuporamine C and its carbocyclic derivatives” (J Med Chem, 2014).

Key:
L3.6pl [1] = experiment: Effect on intracellular ceramide population in human L3.6PL cells assessed as sphingomyelin N25:1 level measured per mg of protein at 0.6 uM after 48 hrs incubation by mass spectrometry analysis (reference value: 0.02 +/- 0.02 nmol); assay type: functional
L3.6pl [2] = experiment: Effect on intracellular ceramide population in human L3.6PL cells assessed as sphingomyelin N24:2 level measured per mg of protein at 0.6 uM after 48 hrs incubation by mass spectrometry analysis (reference value: 0.25 +/- 0.09 nmol); assay type: functional
L3.6pl [3] = experiment: Effect on intracellular ceramide population in human L3.6PL cells assessed as sphingomyelin N19:0 level measured per mg of protein at 0.6 uM after 48 hrs incubation by mass spectrometry analysis (reference value: 0.01 +/- 0.01 nmol); assay type: functional
L3.6pl [4] = experiment: Effect on intracellular ceramide population in human L3.6PL cells assessed as sphingomyelin N20:1 level measured per mg of protein at 0.6 uM after 48 hrs incubation by mass spectrometry analysis (reference value: 0.04 +/- 0.01 nmol); assay type: functional
polyamine transporter = experiment: Selectivity ratio of IC50 for polyamine transporter deficient CHO-MG cells to IC50 for CHO cells by MTS assay; assay type: ADME, cell-based, Cricetulus griseus; settings: chinese hamster, polyamine transporter deficient CHO-MG cells and CHO cells; read-out: Ratio IC50
Outline: (§1)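 CHO and polyamine-transport-deficient CHO-MG* cells pretreated 24 h with 1 mM aminoguanidine, then exposed to compound for 48 h at 37 °C. Triplicate. IC50 taken as 50% growth inhibition. PTS selectivity expressed as the CHO-MG*/CHO IC50 ratio.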

L3.6pl [5] = experiment: Effect on intracellular ceramide population in human L3.6PL cells assessed as sphingomyelin N16:0 level measured as contribution to total ceramide population at 0.6 uM after 48 hrs incubation by mass spectrometry analysis (reference value: 37.3%); assay type: functional
L3.6pl [6] = experiment: Effect on intracellular ceramide population in human L3.6PL cells assessed as sphingomyelin N24:0 level measured per mg of protein at 0.6 uM after 48 hrs incubation by mass spectrometry analysis (reference value: 0.22 +/- 0.06 nmol); assay type: functional
L3.6pl [7] = experiment: Effect on intracellular ceramide population in human L3.6PL cells assessed as sphingomyelin N17:0 level measured per mg of protein at 0.6 uM after 48 hrs incubation by mass spectrometry analysis (reference value: 0.09 +/- 0.03 nmol); assay type: functional
L3.6pl [8] = experiment: Effect on intracellular ceramide population in human L3.6PL cells assessed as sphingomyelin N14:0 level measured per mg of protein at 0.6 uM after 48 hrs incubation by mass spectrometry analysis (reference value: 0.12 +/- 0.03 nmol); assay type: functional
L3.6pl [9] = experiment: Effect on intracellular ceramide population in human L3.6PL cells assessed as ceramide N16:0 to N22:1 ratio measured at 0.6 uM after 48 hrs incubation by mass spectrometry analysis (reference value: 5.8 no_unit)
CHO-MG = experiment: Cytotoxicity against polyamine transporter deficient CHO-MG cells assessed as cell growth after 48 hrs incubation by MTS assay in presence of 1 mM aminoguanidine; assay type: ADME, cell-based; settings: Cricetulus griseus; outline: as §1
L3.6pl [10] = experiment: Effect on intracellular ceramide population in human L3.6PL cells assessed as sphingomyelin N20:0 level measured per mg of protein at 0.6 uM after 48 hrs incubation by mass spectrometry analysis (reference value: 0.09 +/- 0.03 nmol); assay type: functional
[11] = Cytotoxicity against human L3.6PL cells assessed as inhibition of cell growth after 48 hrs incubation by MTS assay in presence of 250 uM aminoguanidine treated 24 hrs prior compound addition; assay type: functional, cell-based; settings: for IC50: Homo sapiens, L3.6pl
Outline: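 L3.6pl cells pretreated 24 h with 250 μM aminoguanidine, then incubated with compound for 48 h at 37 °C. Triplicate. IC50 is the concentration giving 50% growth inhibition and IC5 the concentration giving 5% inhibition, both versus untreated control.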

L3.6pl [12] = experiment: Effect on intracellular ceramide population in human L3.6PL cells assessed as sphingomyelin N23:1 level measured per mg of protein at 0.6 uM after 48 hrs incubation by mass spectrometry analysis (reference value: 0.13 +/- 0.05 nmol); assay type: functional
L3.6pl [13] = experiment: Effect on intracellular ceramide population in human L3.6PL cells assessed as sphingomyelin N15:0 level measured per mg of protein at 0.6 uM after 48 hrs incubation by mass spectrometry analysis (reference value: 0.09 +/- 0.02 nmol); assay type: functional
L3.6pl [14] = experiment: Effect on intracellular ceramide population in human L3.6PL cells assessed as sphingomyelin N22:0 level measured per mg of protein at 0.6 uM after 48 hrs incubation by mass spectrometry analysis (reference value: 0.30 +/- 0.10 nmol); assay type: functional
L3.6pl [15] = experiment: Effect on intracellular ceramide population in human L3.6PL cells assessed as sphingomyelin N23:0 level measured per mg of protein at 0.6 uM after 48 hrs incubation by mass spectrometry analysis (reference value: 0.08 +/- 0.04 nmol); assay type: functional
L3.6pl [16] = experiment: Effect on intracellular ceramide population in human L3.6PL cells assessed as sphingomyelin N22:1 level measured as contribution to total ceramide population at 0.6 uM after 48 hrs incubation by mass spectrometry analysis (reference value: 6.5%); assay type: functional
L3.6pl [17] = experiment: Effect on intracellular ceramide population in human L3.6PL cells assessed as sphingomyelin N24:3 level measured per mg of protein at 0.6 uM after 48 hrs incubation by mass spectrometry analysis (reference value: 0.05 +/- 0.02 nmol); assay type: functional
L3.6pl [18] = experiment: Effect on intracellular ceramide population in human L3.6PL cells assessed as sphingomyelin N16:1 level measured per mg of protein at 0.6 uM after 48 hrs incubation by mass spectrometry analysis (reference value: 0.24 +/- 0.04 nmol); assay type: functional
CHO = experiment: Cytotoxicity against CHO cells assessed as cell growth after 48 hrs incubation by MTS assay in presence of 1 mM aminoguanidine; assay type: cell-based; settings: Cricetulus griseus; outline: as §1
L3.6pl [19] = experiment: Effect on intracellular ceramide population in human L3.6PL cells assessed as sphingomyelin N23:2 level measured per mg of protein at 0.6 uM after 48 hrs incubation by mass spectrometry analysis (reference value: 0.03 +/- 0.02 nmol); assay type: functional
L3.6pl [20] = experiment: Effect on intracellular ceramide population in human L3.6PL cells assessed as sphingomyelin N22:2 level measured per mg of protein at 0.6 uM after 48 hrs incubation by mass spectrometry analysis (reference value: 0.02 +/- 0.00 nmol); assay type: functional
L3.6pl [21] = experiment: Effect on intracellular ceramide population in human L3.6PL cells assessed as sphingomyelin N20:0 level measured as contribution to total ceramide population at 0.6 uM after 48 hrs incubation by mass spectrometry analysis (reference value: 1.1%); assay type: functional
L3.6pl [22] = experiment: Effect on intracellular ceramide population in human L3.6PL cells assessed as sphingomyelin N18:0 level measured per mg of protein at 0.6 uM after 48 hrs incubation by mass spectrometry analysis (reference value: 0.38 +/- 0.11 nmol); assay type: functional
L3.6pl [23] = experiment: Effect on intracellular ceramide population in human L3.6PL cells assessed as sphingomyelin N21:0 level measured per mg of protein at 0.6 uM after 48 hrs incubation by mass spectrometry analysis (reference value: 0.03 +/- 0.01 nmol); assay type: functional

Cl.NCCCNCCCN1CCCCCCCCCCCCCC1
Activity (L3.6pl [1]): 0.03 nmol
Activity (L3.6pl [2]): 0.27 nmol
Activity (L3.6pl [3]): 0.02 nmol
Activity (L3.6pl [4]): 0.04 nmol
selectivity ratio (polyamine transporter): 1
Activity (L3.6pl [5]): 20.3%
Activity (L3.6pl [6]): 0.21 nmol
Activity (L3.6pl [7]): 0.14 nmol
Activity (L3.6pl [8]): 0.24 nmol
Ratio (L3.6pl [9]): 1.1
IC50 (CHO-MG): 2.96 µM
Activity (L3.6pl [10]): 0.14 nmol
IC5 [11]: 0.6 µM
IC50 [11]: 0.99 µM
Activity (L3.6pl [12]): 0.15 nmol
Activity (L3.6pl [13]): 0.15 nmol
Activity (L3.6pl [14]): 0.4 nmol
Activity (L3.6pl [15]): 0.09 nmol
Activity (L3.6pl [16]): 18.6%
Activity (L3.6pl [17]): 0.06 nmol
Activity (L3.6pl [18]): 0.31 nmol
IC50 (CHO): 2.9 µM
Activity (L3.6pl [19]): 0.02 nmol
Activity (L3.6pl [20]): 0.02 nmol
Activity (L3.6pl [21]): 0.6%
Activity (L3.6pl [22]): 0.47 nmol
Activity (L3.6pl [23]): 0.04 nmol

Cl.NCCCNCCCNCC1CCCCCCCCCCCCCC1
Activity (L3.6pl [1]): 0.03 nmol
Activity (L3.6pl [2]): 0.31 nmol
Activity (L3.6pl [3]): 0.02 nmol
Activity (L3.6pl [4]): 0.05 nmol
selectivity ratio (polyamine transporter): 1
Activity (L3.6pl [5]): 38.4%
Activity (L3.6pl [6]): 0.25 nmol
Activity (L3.6pl [7]): 0.16 nmol
Activity (L3.6pl [8]): 0.2 nmol
Ratio (L3.6pl [9]): 8.4
IC50 (CHO-MG): 87.3 µM
Activity (L3.6pl [10]): 0.15 nmol
IC5 [11]: 80 µM
IC50 [11]: 89.4 µM
Activity (L3.6pl [12]): 0.17 nmol
Activity (L3.6pl [13]): 0.17 nmol
Activity (L3.6pl [14]): 0.46 nmol
Activity (L3.6pl [15]): 0.1 nmol
Activity (L3.6pl [16]): 4.6%
Activity (L3.6pl [17]): 0.06 nmol
Activity (L3.6pl [18]): 0.34 nmol
IC50 (CHO): 82.9 µM
Activity (L3.6pl [19]): 0.02 nmol
Activity (L3.6pl [20]): 0.03 nmol
Activity (L3.6pl [21]): 1.5%
Activity (L3.6pl [22]): 0.54 nmol
Activity (L3.6pl [23]): 0.04 nmol
